Active and inactive are the calls of the source. No cut-off for these calls is given here.
Key:
U-251 = assay: Antiproliferative activity against human U-251 cells incubated for 48 hrs by MTT assay; assay type: functional, cell-based; settings: U-251, 48 h
Method in brief: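 Monolayer cells in DMEM with 10% FBS, penicillin and streptomycin, 37°C, 5% CO2. Exponentially growing cells were seeded in 96-well plates and exposed to compound for 48 h. MTT was then added for 4 h at 37°C. Medium was removed, formazan dissolved in DMSO, and OD read at 490 nm. Each plate had five replicate wells, and assays were repeated three times per line.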

[1] = Toxicity in nude mouse xenografted with human MGC-803 cells assessed as pathological changes in spleen at 12 to 48 mg/kg, ip administered once every two days for 21 days by H and E staining based analysis; assay type: organism-based; settings: in vivo, 504 h, dose 12-48 mg/kg, time 21 day
Method in brief: (§1)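 Nude mice carrying s.c. xenografts (1×10^6 cells, right flank) randomized at 60–80 mm³ (n = 6), dosed i.p. every 2 days in 5% v/v DMSO/saline. Major organs examined by H&E staining at 200× magnification.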

[2] = Toxicity in nude mouse xenografted with human U-251 cells assessed as pathological changes in spleen at 24 to 48 mg/kg, ip administered once every two days for 21 days by H and E staining based analysis; assay type: organism-based; settings: in vivo, 504 h, dose 24-48 mg/kg, time 21 day; method in brief: as §1
MGC-803 = assay: Induction of ferroptosis in human MGC-803 cells assessed as appearance of ruptured mitochondria at 5 uM incubated for 24 hrs by TEM analysis; assay type: functional, cell-based
Method in brief: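 Cell samples prefixed in 3% glutaraldehyde, postfixed in 1% osmium tetroxide, dehydrated through graded acetone (30–100%), embedded in Epon812, cut into 60–90 nm ultrathin sections on copper grids, stained with uranyl acetate 10–15 min and lead citrate 1–2 min at room temperature, examined by TEM.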

[3] = tested on: calf thymus DNA (Bos taurus); assay: Competitive binding affinity to calf thymus DNA in presence of propidium iodide by fluorescence intercalator displacement assay

IC50 (U-251): > 50 µM
Activity [3]: Active
SMILES: CN(C)CCN1C(=O)c2cccc3c(N4CCN(C(=O)CCOCCOCCOCCOCCNC(=O)CCCCC5SCC6NC(=O)NC65)CC4)ccc(c23)C1=O (stereo not given)
Activity [1]: Non-Toxic
Activity [2]: Non-Toxic
Activity (MGC-803): Active

From ChEMBL document CHEMBL5532699, “Design, docking optimization, and evaluation of biotin-PEG4-1,8-naphthalimide as a potent and safe antitumor agent with dual targeting of ferroptosis and DNA” (RSC Med Chem, 2024)
